According to ChEMBL document CHEMBL4665651, “Design, synthesis, and biological evaluation of some novel 4-aminoquinazolines as Pan-PI3K inhibitors” (Bioorg Med Chem, 2019):
The source made the active and inactive calls. No cut-off for these calls is given here.

Legend:
MCF7 [1] = assay: Inhibition of colony formation in human MCF7 cells at 0.2 to 0.8 uM incubated for 72 hrs by crystal violet staining based assay; format: functional, cell-based; details: dose microM 0.2-0.8, time 72.0 hrs
How it was run: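 MCF-7 cells seeded at 3×10³ cells per well in 6-well plates. Exposed to 0, 0.2, 0.4 or 0.8 μM for 72 h, then grown one week in drug-free medium. Colonies stained with crystal violet and photographed.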

[2] = molecular target: T1, Phosphatidylinositol 4,5-bisphosphate 3-kinase catalytic subunit delta isoform (Homo sapiens, UniProt O00329); assay: Inhibition of PI3Kdelta (unknown origin) using lipid as substrate incubated for 15 mins followed by substrate addition and measured after 60 mins ADPGloTM reagent based assay
T1 sequence (O00329 whole entry): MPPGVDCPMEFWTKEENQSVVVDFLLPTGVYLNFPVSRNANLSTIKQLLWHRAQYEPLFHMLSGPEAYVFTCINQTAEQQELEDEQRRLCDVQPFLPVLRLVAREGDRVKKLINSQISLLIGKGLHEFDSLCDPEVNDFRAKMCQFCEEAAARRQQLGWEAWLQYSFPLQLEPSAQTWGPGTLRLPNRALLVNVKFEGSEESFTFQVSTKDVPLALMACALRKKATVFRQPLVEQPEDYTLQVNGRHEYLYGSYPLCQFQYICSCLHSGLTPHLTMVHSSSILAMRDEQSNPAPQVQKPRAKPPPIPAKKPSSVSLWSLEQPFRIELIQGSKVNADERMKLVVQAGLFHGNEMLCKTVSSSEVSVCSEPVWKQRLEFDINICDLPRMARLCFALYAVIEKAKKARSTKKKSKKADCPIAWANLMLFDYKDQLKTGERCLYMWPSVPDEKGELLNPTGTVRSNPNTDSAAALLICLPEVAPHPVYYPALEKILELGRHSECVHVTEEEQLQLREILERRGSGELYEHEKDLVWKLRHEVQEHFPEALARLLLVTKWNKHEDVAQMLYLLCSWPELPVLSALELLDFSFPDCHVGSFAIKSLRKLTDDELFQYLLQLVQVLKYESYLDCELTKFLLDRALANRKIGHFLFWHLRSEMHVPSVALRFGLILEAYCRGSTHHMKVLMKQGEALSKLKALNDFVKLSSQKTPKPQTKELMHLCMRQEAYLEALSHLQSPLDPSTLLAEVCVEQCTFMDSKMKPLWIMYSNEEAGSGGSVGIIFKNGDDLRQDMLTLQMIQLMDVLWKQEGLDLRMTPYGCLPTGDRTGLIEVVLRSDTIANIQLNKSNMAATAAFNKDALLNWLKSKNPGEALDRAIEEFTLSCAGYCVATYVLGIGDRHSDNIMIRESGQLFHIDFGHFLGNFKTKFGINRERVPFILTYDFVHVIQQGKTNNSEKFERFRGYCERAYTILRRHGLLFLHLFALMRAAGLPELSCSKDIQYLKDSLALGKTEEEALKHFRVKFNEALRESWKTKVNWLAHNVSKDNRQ
How it was run: (§1)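 ADP-Glo luminescent readout of ADP formed. Isoforms tested: p110α/p85α, p110β/p85α, p120γ and p110δ/p85α, each in PI3K reaction buffer with lipid substrate. Enzyme preincubated with compound for 15 min at room temperature. ADP-Glo reagent added for 40 min, then detection reagent for 40 min. IC50 from normalized nonlinear dose–response fit.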

MCF7 [3] = assay: Induction of apoptosis in human MCF7 cells assessed as early apoptotic cells at 0.4 uM incubated for 48 hrs by annexin V-FITC and propidium iodide staining based flow cytometry analysis (reference value: 2.7 %); format: functional
HCT-116 = assay: Antiproliferative activity against human HCT-116 cells assessed as reduction in cell viability incubated for 72 hrs by SRB assay; format: functional, cell-based; details: HCT-116, 72 h
MCF7 [4] = assay: Induction of apoptosis in human MCF7 cells assessed as late apoptotic cells at 0.2 uM incubated for 48 hrs by annexin V-FITC and propidium iodide staining based flow cytometry analysis (reference value: 9.2 %); format: functional
MCF7 [5] = assay: Inhibition of PI3K in human MCF7 cells assessed as Akt phosphorylation by Western blot analysis; format: cell-based; details: dose microM 0.1-10
How it was run: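 MCF-7 cells treated at 0.1, 1 and 10 μM, then washed in cold PBS and lysed in RIPA buffer with protease and phosphatase inhibitors. Equal protein run on 10% SDS-PAGE and transferred to PVDF. Blots probed for total Akt and phospho-Akt (Ser473), with GAPDH as loading control.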

MCF7 [6] = assay: Induction of apoptosis in human MCF7 cells assessed as viable cells at 0.4 uM incubated for 48 hrs by annexin V-FITC and propidium iodide staining based flow cytometry analysis (reference value: 87.7 %); format: functional; details: read-out: Activity
[7] = molecular target: Phosphatidylinositol 4,5-bisphosphate 3-kinase catalytic subunit alpha isoform (Homo sapiens, UniProt P42336); assay: Inhibition of PI3Kalpha (unknown origin) using lipid as substrate incubated for 15 mins followed by substrate addition and measured after 60 mins ADPGloTM reagent based assay; how it was run: as §1
MCF7 [8] = assay: Induction of apoptosis in human MCF7 cells assessed as chromatin condensation at 0.2 to 0.8 uM incubated for 48 hrs by Hoechst 33342 staining based fluorescence microscopic analysis; format: functional, cell-based; details: dose microM 0.2-0.8, time 48.0 hrs
How it was run: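 MCF-7 cells seeded at 2×10⁵ per well in 6-well plates and allowed to settle 12 h. Treated 48 h, with medium-only controls. Stained with Hoechst 33342 for 30 min, washed, and nuclear morphology imaged by fluorescence microscopy.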

MCF7 [9] = assay: Induction of apoptosis in human MCF7 cells assessed as necrotic cells at 0.2 uM incubated for 48 hrs by annexin V-FITC and propidium iodide staining based flow cytometry analysis (reference value: 0.3 %); format: functional
L02 = assay: Cytotoxicity against human L02 cells assessed as reduction in cell viability incubated for 72 hrs by SRB assay; format: cell-based; details: L02, 72 h
How it was run: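 Normal cells exposed to a range of compound concentrations for 72 h at 37 °C in 5% CO₂. Cells TCA-fixed and viability read by SRB protein staining, normalized to day-0 and negative-control OD. IC50 from non-linear regression; values are means of triplicate measurements.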

MCF7 [10] = assay: Induction of apoptosis in human MCF7 cells assessed as viable cells at 0.2 uM incubated for 48 hrs by annexin V-FITC and propidium iodide staining based flow cytometry analysis (reference value: 87.7 %); format: functional; details: read-out: Activity
MCF7 [11] = assay: Induction of apoptosis in human MCF7 cells assessed as late apoptotic cells at 0.4 uM incubated for 48 hrs by annexin V-FITC and propidium iodide staining based flow cytometry analysis (reference value: 9.2 %); format: functional
MCF7 [12] = assay: Induction of apoptosis in human MCF7 cells assessed as early apoptotic cells at 0.8 uM incubated for 48 hrs by annexin V-FITC and propidium iodide staining based flow cytometry analysis (reference value: 2.7 %); format: functional
MCF7 [13] = assay: Induction of apoptosis in human MCF7 cells assessed as necrotic cells at 0.8 uM incubated for 48 hrs by annexin V-FITC and propidium iodide staining based flow cytometry analysis (reference value: 0.3 %); format: functional
MCF7 [14] = assay: Induction of apoptosis in human MCF7 cells assessed as early apoptotic cells at 0.2 uM incubated for 48 hrs by annexin V-FITC and propidium iodide staining based flow cytometry analysis (reference value: 2.7 %); format: functional

Sequence of Phosphatidylinositol 4,5-bisphosphate 3-kinase catalytic subunit alpha isoform (P42336 whole entry, canonical isoform): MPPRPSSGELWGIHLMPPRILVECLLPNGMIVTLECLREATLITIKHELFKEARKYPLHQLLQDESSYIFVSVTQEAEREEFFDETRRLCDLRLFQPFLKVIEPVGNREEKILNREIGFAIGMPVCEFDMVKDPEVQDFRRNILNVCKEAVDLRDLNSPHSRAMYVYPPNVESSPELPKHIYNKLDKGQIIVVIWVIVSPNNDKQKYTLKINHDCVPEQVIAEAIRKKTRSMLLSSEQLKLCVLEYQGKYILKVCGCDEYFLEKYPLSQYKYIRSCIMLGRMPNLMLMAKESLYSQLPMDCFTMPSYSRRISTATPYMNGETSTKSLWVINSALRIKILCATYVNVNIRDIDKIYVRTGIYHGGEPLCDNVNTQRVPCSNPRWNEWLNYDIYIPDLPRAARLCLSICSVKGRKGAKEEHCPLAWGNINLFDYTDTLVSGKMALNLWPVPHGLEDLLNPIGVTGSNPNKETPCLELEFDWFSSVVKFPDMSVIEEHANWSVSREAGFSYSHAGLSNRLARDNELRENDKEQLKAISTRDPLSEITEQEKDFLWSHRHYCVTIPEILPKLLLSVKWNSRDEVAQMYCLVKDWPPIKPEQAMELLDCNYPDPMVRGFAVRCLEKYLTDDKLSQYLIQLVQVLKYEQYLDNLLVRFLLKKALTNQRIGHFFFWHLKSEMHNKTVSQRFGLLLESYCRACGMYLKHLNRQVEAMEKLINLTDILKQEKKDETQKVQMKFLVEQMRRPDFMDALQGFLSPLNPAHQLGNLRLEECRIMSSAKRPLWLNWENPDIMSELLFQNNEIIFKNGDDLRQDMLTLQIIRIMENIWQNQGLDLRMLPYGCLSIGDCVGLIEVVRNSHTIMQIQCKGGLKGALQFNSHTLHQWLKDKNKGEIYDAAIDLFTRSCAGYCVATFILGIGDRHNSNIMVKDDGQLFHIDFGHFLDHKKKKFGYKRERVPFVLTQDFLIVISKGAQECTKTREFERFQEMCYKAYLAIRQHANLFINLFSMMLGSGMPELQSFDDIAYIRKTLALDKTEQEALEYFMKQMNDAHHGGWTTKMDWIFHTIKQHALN

SMILES: COc1ncc(-c2ccc3ncnc(Nc4cnn(CCO)c4)c3c2)cc1NS(=O)(=O)c1ccc(F)cc1F
- inhibition (MCF7 [1]): Dose-dependent effect
- IC50 [2]: 0.48 nM
- Activity (MCF7 [3]): 3.8%
- IC50 (HCT-116): 330 nM
- Activity (MCF7 [4]): 20.6%
- inhibition (MCF7 [5]): Dose-dependent effect
- viability at 0.4 µM (MCF7 [6]): 70%
- IC50 [7]: 0.2 nM
- Activity (MCF7 [8]): Active
- Activity (MCF7 [9]): 2.2%
- IC50 (L02): 60000 nM
- viability at 0.2 µM (MCF7 [10]): 74.7%
- Activity (MCF7 [11]): 23.6%
- Activity (MCF7 [12]): 4.8%
- Activity (MCF7 [13]): 2.7%
- Activity (MCF7 [14]): 2.8%
